Consider four compounds from paper PMC3361572 (Chemistry & biology, 2012).

A word on the IC50: it is the concentration needed to halve the response being measured.

Data set [1] has as its target T1, FAAH (Mus musculus, UniProt O08914).
T1 sequence (O08914 1-579): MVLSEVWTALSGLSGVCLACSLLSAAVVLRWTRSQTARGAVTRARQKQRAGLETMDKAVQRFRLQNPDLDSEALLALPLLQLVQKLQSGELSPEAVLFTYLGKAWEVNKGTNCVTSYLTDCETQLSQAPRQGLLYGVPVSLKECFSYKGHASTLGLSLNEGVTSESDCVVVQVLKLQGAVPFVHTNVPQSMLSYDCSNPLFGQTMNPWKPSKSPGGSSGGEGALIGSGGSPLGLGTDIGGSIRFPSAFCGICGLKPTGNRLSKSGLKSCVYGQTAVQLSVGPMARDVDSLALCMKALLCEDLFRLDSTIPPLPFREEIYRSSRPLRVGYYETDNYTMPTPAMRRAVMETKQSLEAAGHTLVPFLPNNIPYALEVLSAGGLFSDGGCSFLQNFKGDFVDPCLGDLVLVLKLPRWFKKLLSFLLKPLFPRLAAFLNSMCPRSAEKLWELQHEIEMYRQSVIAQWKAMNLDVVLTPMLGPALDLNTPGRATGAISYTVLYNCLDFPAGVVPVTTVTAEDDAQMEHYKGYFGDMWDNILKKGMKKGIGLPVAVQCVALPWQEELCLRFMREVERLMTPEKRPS
As to the kind of experiment: competitive ABPP, mouse brain membrane proteome. It is filed as biochemical. In a few lines:
(§1)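 Brain (mouse or rat) or mouse lung proteomes were preincubated with the test compound, then treated with the serine hydrolase probe FP-Rh. Samples were separated by SDS-PAGE and read by in-gel fluorescence scanning. Inhibition was taken as reduced FP-Rh labelling of MAGL, ABHD6, FAAH or CES bands, and IC50 values were calculated from quantified gel bands. Three independent experiments.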

The target of data set [2] is T2, MAGL (Rattus norvegicus, UniProt Q8R431).
T2 sequence (Q8R431 1-303): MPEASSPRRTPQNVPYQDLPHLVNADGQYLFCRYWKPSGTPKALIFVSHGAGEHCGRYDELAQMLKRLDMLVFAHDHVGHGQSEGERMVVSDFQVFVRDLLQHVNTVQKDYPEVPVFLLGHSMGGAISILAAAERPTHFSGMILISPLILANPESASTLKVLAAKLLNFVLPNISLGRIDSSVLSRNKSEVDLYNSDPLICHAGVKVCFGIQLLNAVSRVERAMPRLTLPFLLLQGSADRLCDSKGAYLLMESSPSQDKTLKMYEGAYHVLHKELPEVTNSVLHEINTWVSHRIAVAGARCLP
The data set is described as follows: competitive ABPP, rat brain membrane proteome. The following applies: read-out: IC50 (95% CI), rat MAGL; competitive ABPP, rat brain membrane proteome. It counts as biochemical. In a few lines: as §1

Data set [3] deals with T3, FAAH (Rattus norvegicus, UniProt P97612).
T3 sequence (P97612 1-579): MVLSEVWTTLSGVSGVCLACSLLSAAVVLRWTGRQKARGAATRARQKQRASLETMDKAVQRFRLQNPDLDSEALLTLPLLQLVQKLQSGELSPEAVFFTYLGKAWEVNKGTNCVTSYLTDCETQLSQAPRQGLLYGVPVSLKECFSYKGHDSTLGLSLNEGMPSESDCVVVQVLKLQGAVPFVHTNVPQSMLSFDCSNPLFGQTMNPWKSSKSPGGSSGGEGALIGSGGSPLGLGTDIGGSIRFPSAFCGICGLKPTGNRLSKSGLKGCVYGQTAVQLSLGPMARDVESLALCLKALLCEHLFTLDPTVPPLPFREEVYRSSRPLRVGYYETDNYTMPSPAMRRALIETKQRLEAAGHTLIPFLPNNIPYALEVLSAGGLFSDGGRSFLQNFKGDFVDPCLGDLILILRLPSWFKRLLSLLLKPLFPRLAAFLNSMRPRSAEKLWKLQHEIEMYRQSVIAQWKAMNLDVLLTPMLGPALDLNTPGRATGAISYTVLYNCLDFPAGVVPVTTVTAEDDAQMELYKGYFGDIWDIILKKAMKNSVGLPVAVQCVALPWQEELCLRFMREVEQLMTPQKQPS
As to the kind of experiment: competitive ABPP, rat brain membrane proteome. The following applies: read-out: IC50 (95% CI), rat FAAH; competitive ABPP, rat brain membrane proteome. It is filed as biochemical. The essentials:
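Rat brain proteome pre-treated with test compound, then labelled with the serine hydrolase-directed fluorophosphonate-rhodamine (FP-Rh) activity-based probe. Proteins separated by SDS-PAGE and detected by in-gel fluorescence scanning. Inhibition scored as loss of FP-Rh labelling of the FAAH band. IC50 calculated from the gel-based ABPP data.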

The target of a further data set is T4, hFAAH (Homo sapiens, UniProt O00519).
T4 sequence (O00519 1-579): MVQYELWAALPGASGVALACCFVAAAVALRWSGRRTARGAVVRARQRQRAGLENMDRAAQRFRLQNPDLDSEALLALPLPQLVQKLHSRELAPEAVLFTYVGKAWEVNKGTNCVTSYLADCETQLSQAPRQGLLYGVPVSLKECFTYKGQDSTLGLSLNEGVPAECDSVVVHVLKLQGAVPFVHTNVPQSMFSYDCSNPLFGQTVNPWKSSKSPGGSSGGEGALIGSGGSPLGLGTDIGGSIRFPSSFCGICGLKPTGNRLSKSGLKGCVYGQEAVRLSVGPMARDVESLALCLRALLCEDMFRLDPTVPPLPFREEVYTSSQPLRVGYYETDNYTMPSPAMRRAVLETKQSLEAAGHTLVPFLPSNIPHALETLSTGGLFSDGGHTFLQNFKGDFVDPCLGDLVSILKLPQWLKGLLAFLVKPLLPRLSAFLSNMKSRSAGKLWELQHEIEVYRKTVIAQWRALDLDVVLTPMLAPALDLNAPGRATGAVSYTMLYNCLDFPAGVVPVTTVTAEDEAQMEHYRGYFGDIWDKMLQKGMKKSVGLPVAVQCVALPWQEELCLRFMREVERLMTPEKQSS
As to the kind of experiment: competitive ABPP, proteomes of transiently transfected HEK293T cells. It counts as biochemical. Conditions: for IC50: read-out: IC50 (95% CI), human FAAH, competitive ABPP, transfected HEK293T cell proteome.

In data set [4] the test system is other rat brain serine hydrolases. The data set is described as follows: competitive ABPP, rat brain proteome, other serine hydrolases. It is filed as biochemical. The essentials:
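Rat brain proteome was preincubated with test compound, then labelled with the serine hydrolase-directed probe FP-rhodamine. Proteins were separated by SDS-PAGE and scanned by in-gel fluorescence. Inhibition of individual serine hydrolases was scored as reduced probe labelling.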

The target of data set [5] is T5, MAGL (Mus musculus, UniProt O35678).
T5 sequence (O35678 1-303): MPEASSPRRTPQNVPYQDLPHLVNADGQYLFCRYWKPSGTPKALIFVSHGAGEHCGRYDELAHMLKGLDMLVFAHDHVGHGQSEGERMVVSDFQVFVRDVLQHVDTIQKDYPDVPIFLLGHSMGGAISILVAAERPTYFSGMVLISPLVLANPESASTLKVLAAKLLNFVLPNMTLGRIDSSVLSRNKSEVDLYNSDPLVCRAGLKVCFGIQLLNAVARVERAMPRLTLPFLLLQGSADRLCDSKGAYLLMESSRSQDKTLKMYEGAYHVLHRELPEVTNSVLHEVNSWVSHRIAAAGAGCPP
As to the kind of experiment: competitive ABPP, mouse brain membrane proteome. It is filed as biochemical. Conditions: mouse brain proteome, competitive ABPP.

The next data set concerns the target T6, hMAGL (Homo sapiens, UniProt Q99685).
T6 sequence (Q99685 1-303): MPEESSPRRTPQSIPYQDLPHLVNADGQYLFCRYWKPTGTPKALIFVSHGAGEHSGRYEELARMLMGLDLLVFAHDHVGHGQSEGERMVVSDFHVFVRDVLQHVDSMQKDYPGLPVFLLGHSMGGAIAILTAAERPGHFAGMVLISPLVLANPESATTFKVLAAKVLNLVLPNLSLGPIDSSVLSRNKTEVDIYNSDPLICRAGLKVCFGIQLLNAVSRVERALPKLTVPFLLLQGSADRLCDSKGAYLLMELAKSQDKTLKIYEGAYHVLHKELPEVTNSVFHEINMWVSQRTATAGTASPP
As to the kind of experiment: competitive ABPP, proteomes of transiently transfected HEK293T cells. It counts as biochemical. Conditions: read-out: IC50 (95% CI), human MAGL, transfected HEK293T cell proteome.

In data set [6] the target is T1, FAAH. As to the kind of experiment: competitive ABPP of brain from inhibitor-treated mice. It is filed as in vivo.
The test system of data set [7] is brain 2-AG, AA, AEA, PEA, OEA. The data set is described as follows: brain lipid profile of inhibitor-treated mice. It is filed as in vivo, mouse. Conditions: 40 mg kg^−1 p.o., six days.
The test system of data set [8] is carboxylesterase (CES) enzymes. The data set is described as follows: gel-based ABPP of liver, lung and spleen from inhibitor-treated mice. It counts as in vivo, mouse.
The conditions of data set [9]: previously noted by the authors, no reference given; cited from earlier work.
For data set [10] the following is noted: no reference given; cited from earlier work.

`CN(Cc1cccc(-c2ccncc2)c1)C(=O)OC(C(F)(F)F)C(F)(F)F` [JW618]: on FAAH [1] (mouse brain proteome, concentration range tested 0.001–50 μM), the “FAAH inhibition / cross-reactivity (gel-based ABPP)” value is recorded as “no detectable crossreactivity with FAAH”. For the same compound, the values for the IC50 at MAGL [2], on FAAH [3] and on hFAAH were 0.385 µM, more than 50 µM and more than 50 µM, respectively. Also, the “additional off-target reactivity with other rat brain serine hydrolases” value in [4] is “did not detect any additional off-target reactivity”.

Consider `O=C(OC(C(F)(F)F)C(F)(F)F)N1CCN(Cc2cccc(Oc3ccccc3)c2)CC1` [JW642], for which the “potency for MAGL relative to FAAH” value at MAGL [5] is on record as more than 1000 fold. In addition, the FAAH reactivity entry on FAAH [1] (competitive ABPP, up to 10 μM) is “no observable FAAH reactivity up to 10 μM”. The 50% inhibitory concentration (IC50) on MAGL [2] worked out at 0.014 µM; at FAAH [3], 14 µM; on hMAGL it was 0.0037 µM; at hFAAH it was 20.6 µM. Further, the “additional off-target reactivity with other rat brain serine hydrolases” value in data set [4] is given as “did not detect any additional off-target reactivity”.

In the case of `O=C(Oc1ccc([N+](=O)[O-])cc1)N1CCC(C(O)(c2ccc3c(c2)OCO3)c2ccc3c(c2)OCO3)CC1` [JZL184, reference compound], the results for the IC50 at MAGL [2], on FAAH [3] and at hFAAH were 0.262 µM, 3.57 µM and more than 50 µM, respectively. Further, on hFAAH (lysates of HEK293T cells transfected with hFAAH), the “cross-reactivity with hFAAH (competitive ABPP)” value is “no detectable cross-reactivity with FAAH up to 50 μM”. Further, the “brain FAAH inhibition, chronic dosing” value at FAAH [6] (40 mg kg^−1 p.o., six days) is reported as “not only inhibited MAGL, but also FAAH”. Besides, the “inhibition of brain FAAH” value at FAAH [6] (highest dose tested 40 mg kg^−1 p.o., 4 h) is given as “partially inhibit FAAH”. The “brain 2-AG and NAE levels, chronic dosing” value in data set [7] was “increases in both 2-AG and NAEs”. Further, the “CES inhibition in peripheral tissues, chronic dosing” value in data set [8] (40 mg kg^−1 p.o., six days) is reported as “several CES enzymes in peripheral tissues”. Further, in data set [8] (1–40 mg kg^−1 p.o., 4 h), the “reactivity with CESs in liver, lung and spleen” value is on record as “significant reactivity with several CESs”. In addition, the “solubility in dosing vehicle” value in data set [9] is given as “limited solubility”.

Regarding `OC(C(F)(F)F)C(F)(F)F` [hexafluoroisopropanol], the pKa in data set [10] was ~ 9.3.
